Laboratory results published in ChEMBL document CHEMBL4673212, “Investigation of synergistic antimicrobial effects of the drug combinations of meropenem and 1,2-benzisoselenazol-3(2H)-one derivatives on carbapenem-resistant Enterobacteriaceae producing NDM-1” (Eur J Med Chem, 2018).

Columns and labels:
Format in all cases: functional
Enterobacter cloacae [1] = assay: Synergistic antibacterial activity against carbapenem-resistant Enterobacter cloacae isolate 27 harboring CTX-M-3, CTX-M-14, TEM-1 and SHV-12 assessed as fractional inhibitory concentration index in presence of meropenem by CLSI protocol based assay
Outline: (§1)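 FIC index from MICs of compound alone, meropenem alone, and the 1:1 (mass) compound–meropenem combination, read by eye after overnight incubation in a CLSI-based assay. FIC index = MICcombo/MICcpd + MICcombo/MICMem. FIC index ≤0.5 counted as synergy. At least triplicate assays. Clinical NDM-1 isolates for 17-39; E. coli TG1 carrying the IncX3 blaNDM-1 plasmid for 15.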

Morganella morganii [2] = assay: Potentiation of meropenem-induced antibacterial activity against carbapenem-resistant Morganella morganii isolate 23 assessed as meropenem MIC by CLSI protocol based assay (reference value: 64 ug/ml)
Enterobacter cloacae [3] = assay: Potentiation of meropenem-induced antibacterial activity against carbapenem-resistant Enterobacter cloacae isolate 22 harboring CTX-M-14, TEM-1 and SHV-12 assessed as meropenem MIC by CLSI protocol based assay (Rvb >= 128 ug/ml)
Citrobacter freundii [4] = assay: Synergistic antibacterial activity against carbapenem-resistant Citrobacter freundii isolate 35 harboring CTX-M-3, KPC-2 and SHV-12 assessed as fractional inhibitory concentration index in presence of meropenem by CLSI protocol based assay
Enterobacter cloacae [5] = assay: Potentiation of meropenem-induced antibacterial activity against carbapenem-resistant Enterobacter cloacae isolate 27 harboring CTX-M-3, CTX-M-14, TEM-1 and SHV-12 assessed as meropenem MIC by CLSI protocol based assay (reference value: 32 ug/ml)
Enterobacter cloacae [6] = assay: Growth inhibition of carbapenem-resistant Enterobacter cloacae isolate 07 harboring CTX-M-14, TEM-1 and SHV-12 by CLSI protocol based assay
Morganella morganii [7] = assay: Growth inhibition of carbapenem-resistant Morganella morganii isolate 26 by CLSI protocol based assay
Escherichia coli [8] = assay: Synergistic antibacterial activity against carbapenem-resistant Escherichia coli isolate 45 assessed as fractional inhibitory concentration index in presence of meropenem by CLSI protocol based assay; outline: as §1
Klebsiella oxytoca [9] = assay: Potentiation of meropenem-induced antibacterial activity against carbapenem-resistant Klebsiella oxytoca isolate 03 harboring SHV-12 assessed as meropenem MIC by CLSI protocol based assay (Rvb >= 128 ug/ml)
Enterobacter cloacae [10] = assay: Potentiation of meropenem-induced antibacterial activity against carbapenem-resistant Enterobacter cloacae isolate 10 harboring CTX-M-14, TEM-1 and SHV-12 assessed as meropenem MIC by CLSI protocol based assay (reference value: 64 ug/ml)
Citrobacter freundii [11] = assay: Growth inhibition of carbapenem-resistant Citrobacter freundii isolate 43 by CLSI protocol based assay
Enterobacter cloacae [12] = assay: Synergistic antibacterial activity against carbapenem-resistant Enterobacter cloacae isolate 07 harboring CTX-M-14, TEM-1 and SHV-12 assessed as fractional inhibitory concentration index in presence of meropenem by CLSI protocol based assay; outline: as §1
Citrobacter freundii [13] = assay: Synergistic antibacterial activity against carbapenem-resistant Citrobacter freundii isolate 17 harboring SHV-12 assessed as fractional inhibitory concentration index in presence of meropenem by CLSI protocol based assay; outline: as §1
Morganella morganii [14] = assay: Growth inhibition of carbapenem-resistant Morganella morganii isolate 23 by CLSI protocol based assay
Enterobacter cloacae [15] = assay: Synergistic antibacterial activity against carbapenem-resistant Enterobacter cloacae isolate 18 harboring IMP-4 and TEM-1 assessed as fractional inhibitory concentration index in presence of meropenem by CLSI protocol based assay
Klebsiella oxytoca [16] = assay: Synergistic antibacterial activity against carbapenem-resistant Klebsiella oxytoca isolate 03 harboring SHV-12 assessed as fractional inhibitory concentration index in presence of meropenem by CLSI protocol based assay; outline: as §1
Morganella morganii [17] = assay: Synergistic antibacterial activity against carbapenem-resistant Morganella morganii isolate 26 assessed as fractional inhibitory concentration index in presence of meropenem by CLSI protocol based assay; outline: as §1
Enterobacter cloacae [18] = assay: Growth inhibition of carbapenem-resistant Enterobacter cloacae isolate 19 harboring CTX-M-14 and KPC-2 by CLSI protocol based assay
Enterobacter cloacae [19] = assay: Growth inhibition of carbapenem-resistant Enterobacter cloacae isolate 09 harboring CTX-M-3, CTX-M-14, TEM-1 and SHV-12 by CLSI protocol based assay
Enterobacter cloacae [20] = assay: Synergistic antibacterial activity against carbapenem-resistant Enterobacter cloacae isolate 22 harboring CTX-M-14, TEM-1 and SHV-12 assessed as fractional inhibitory concentration index in presence of meropenem by CLSI protocol based assay; outline: as §1
Escherichia coli [21] = assay: Growth inhibition of carbapenem-resistant Escherichia coli isolate 45 by CLSI protocol based assay
Citrobacter freundii [22] = assay: Potentiation of meropenem-induced antibacterial activity against carbapenem-resistant Citrobacter freundii isolate 43 assessed as meropenem MIC by CLSI protocol based assay (Rvb >= 128 ug/ml)
Escherichia coli [23] = assay: Potentiation of meropenem-induced antibacterial activity against Escherichia coli TG1 transformed with IncX3 plasmid expressing blaNDM-1 assessed as bacterial growth inhibition by measuring meropenem MIC incubated for overnight by CLSI protocol based assay; conditions: time 12 hrs
Klebsiella oxytoca [24] = assay: Growth inhibition of carbapenem-resistant Klebsiella oxytoca isolate 16 harboring SHV-12 by CLSI protocol based assay
Enterobacter cloacae [25] = assay: Potentiation of meropenem-induced antibacterial activity against carbapenem-resistant Enterobacter cloacae isolate 18 harboring IMP-4 and TEM-1 assessed as meropenem MIC by CLSI protocol based assay (reference value: 32 ug/ml)
Escherichia coli [26] = assay: Synergistic antibacterial activity against carbapenem-resistant Escherichia coli isolate 33 harboring CTX-M-15 assessed as fractional inhibitory concentration index in presence of meropenem by CLSI protocol based assay; outline: as §1
Enterobacter cloacae [27] = assay: Synergistic antibacterial activity against carbapenem-resistant Enterobacter cloacae isolate 10 harboring CTX-M-14, TEM-1 and SHV-12 assessed as fractional inhibitory concentration index in presence of meropenem by CLSI protocol based assay; outline: as §1
Escherichia coli [28] = assay: Growth inhibition of carbapenem-resistant Escherichia coli isolate 06 harboring CTX-M-14, CTX-M-3 and SHV-12 by CLSI protocol based assay
Escherichia coli [29] = assay: Growth inhibition of carbapenem-resistant Escherichia coli isolate 33 harboring CTX-M-15 by CLSI protocol based assay
Enterobacter cloacae [30] = assay: Growth inhibition of carbapenem-resistant Enterobacter cloacae isolate 22 harboring CTX-M-14, TEM-1 and SHV-12 by CLSI protocol based assay
Escherichia coli [31] = assay: Potentiation of meropenem-induced antibacterial activity against carbapenem-resistant Escherichia coli isolate 33 harboring CTX-M-15 assessed as meropenem MIC by CLSI protocol based assay (reference value: 64 ug/ml)
Klebsiella pneumoniae = assay: Growth inhibition of carbapenem-resistant Klebsiella pneumoniae isolate 14 harboring CTX-M-14, KPC-2 and SHV-12 by CLSI protocol based assay
Citrobacter freundii [32] = assay: Potentiation of meropenem-induced antibacterial activity against carbapenem-resistant Citrobacter freundii isolate 17 harboring SHV-12 assessed as meropenem MIC by CLSI protocol based assay (reference value: 64 ug/ml)
Citrobacter freundii [33] = assay: Potentiation of meropenem-induced antibacterial activity against carbapenem-resistant Citrobacter freundii isolate 05 harboring SHV-12 assessed as meropenem MIC by CLSI protocol based assay (Rvb >= 128 ug/ml)

CC(C)(C)OC(=O)NCCn1[se]c2ccccc2c1=O
fractional inhibitory concentration index (FICI) (Enterobacter cloacae [1]): 0.16 | MIC (Morganella morganii [2]): 8 µg/mL | MIC (Enterobacter cloacae [3]): 16 µg/mL | fractional inhibitory concentration index (FICI) (Citrobacter freundii [4]): 0.13 | MIC (Enterobacter cloacae [5]): 4 µg/mL | MIC (Enterobacter cloacae [6]): ≥ 128 µg/mL | MIC (Morganella morganii [7]): ≥ 128 µg/mL | fractional inhibitory concentration index (FICI) (Escherichia coli [8]): 0.06 | MIC (Klebsiella oxytoca [9]): 8 µg/mL | MIC (Enterobacter cloacae [10]): 8 µg/mL | MIC (Citrobacter freundii [11]): ≥ 128 µg/mL | fractional inhibitory concentration index (FICI) (Enterobacter cloacae [12]): 0.19 | fractional inhibitory concentration index (FICI) (Citrobacter freundii [13]): 0.09 | MIC (Morganella morganii [14]): ≥ 128 µg/mL | fractional inhibitory concentration index (FICI) (Enterobacter cloacae [15]): 0.63 | fractional inhibitory concentration index (FICI) (Klebsiella oxytoca [16]): 0.13 | fractional inhibitory concentration index (FICI) (Morganella morganii [17]): 0.05 | MIC (Enterobacter cloacae [18]): ≥ 128 µg/mL | MIC (Enterobacter cloacae [19]): ≥ 128 µg/mL | fractional inhibitory concentration index (FICI) (Enterobacter cloacae [20]): 0.25 | MIC (Escherichia coli [21]): ≥ 128 µg/mL | MIC (Citrobacter freundii [22]): 16 µg/mL | MIC (Escherichia coli [23]): 2 µg/mL | MIC (Klebsiella oxytoca [24]): ≥ 128 µg/mL | MIC (Enterobacter cloacae [25]): 16 µg/mL | fractional inhibitory concentration index (FICI) (Escherichia coli [26]): 0.19 | fractional inhibitory concentration index (FICI) (Enterobacter cloacae [27]): 0.19 | MIC (Escherichia coli [28]): ≥ 128 µg/mL | MIC (Escherichia coli [29]): ≥ 128 µg/mL | MIC (Enterobacter cloacae [30]): ≥ 128 µg/mL | MIC (Escherichia coli [31]): 8 µg/mL | MIC (Klebsiella pneumoniae): ≥ 128 µg/mL | MIC (Citrobacter freundii [32]): 4 µg/mL | MIC (Citrobacter freundii [33]): 8 µg/mL

O=c1c2ccccc2[se]n1-c1ccccc1 [EBSELEN]
fractional inhibitory concentration index (FICI) (Enterobacter cloacae [1]): 2.5 | MIC (Morganella morganii [2]): 64 µg/mL | MIC (Enterobacter cloacae [3]): ≥ 128 µg/mL | fractional inhibitory concentration index (FICI) (Citrobacter freundii [4]): 0.5 | MIC (Enterobacter cloacae [5]): 64 µg/mL | MIC (Enterobacter cloacae [6]): ≥ 128 µg/mL | MIC (Morganella morganii [7]): ≥ 128 µg/mL | fractional inhibitory concentration index (FICI) (Escherichia coli [8]): 0.25 | MIC (Klebsiella oxytoca [9]): 32 µg/mL | MIC (Enterobacter cloacae [10]): 64 µg/mL | MIC (Citrobacter freundii [11]): ≥ 128 µg/mL | fractional inhibitory concentration index (FICI) (Enterobacter cloacae [12]): 0.38 | fractional inhibitory concentration index (FICI) (Citrobacter freundii [13]): 0.38 | MIC (Morganella morganii [14]): ≥ 128 µg/mL | fractional inhibitory concentration index (FICI) (Enterobacter cloacae [15]): 2.5 | fractional inhibitory concentration index (FICI) (Klebsiella oxytoca [16]): 0.5 | fractional inhibitory concentration index (FICI) (Morganella morganii [17]): 1.5 | MIC (Enterobacter cloacae [18]): ≥ 128 µg/mL | MIC (Enterobacter cloacae [19]): ≥ 128 µg/mL | fractional inhibitory concentration index (FICI) (Enterobacter cloacae [20]): 2 | MIC (Escherichia coli [21]): ≥ 128 µg/mL | MIC (Citrobacter freundii [22]): 32 µg/mL | MIC (Escherichia coli [23]): 16 µg/mL | MIC (Klebsiella oxytoca [24]): ≥ 128 µg/mL | MIC (Enterobacter cloacae [25]): 64 µg/mL | fractional inhibitory concentration index (FICI) (Escherichia coli [26]): 0.38 | fractional inhibitory concentration index (FICI) (Enterobacter cloacae [27]): 1.5 | MIC (Escherichia coli [28]): ≥ 128 µg/mL | MIC (Escherichia coli [29]): ≥ 128 µg/mL | MIC (Enterobacter cloacae [30]): ≥ 128 µg/mL | MIC (Escherichia coli [31]): 16 µg/mL | MIC (Klebsiella pneumoniae): ≥ 128 µg/mL | MIC (Citrobacter freundii [32]): 16 µg/mL | MIC (Citrobacter freundii [33]): 16 µg/mL
